The source made the active and inactive calls. The calls are words filed in the database; no cut-off is given here.
What was measured:
[1] = Antiviral activity against amantadine-resistant Influenza A virus A/California/07/2009 (H1N1) expressing M2 proton channel S31N mutant infected in MDCK cells harboring ST6Gal1 gene assessed as reduction in plaque formation at 10 uM measured after 2 days post infection by crystal violet staining based assay relative to control; format: functional; design: scale not given: the % may be the effect or the level left
How it was run: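 ST6Gal I-expressing MDCK monolayers infected with ~100 pfu in DMEM/0.5% BSA, 1 h at 4 °C then 1 h at 37 °C; inoculum removed, PBS wash, overlay of DMEM with 1.2% Avicel and NAT (2.0 μg/mL) containing compound at 10 μM; 2-day incubation; plaque formation expressed as percent of DMSO control.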

[2] = system: Matrix protein 2 (Influenza A virus (A/Udorn/307/1972(H3N2))), P0DOF8 [S31N]; experiment: Inhibition of Influenza A virus amantadine-resistant M2 proton channel S31N mutant expressed in Xenopus laevis oocyte at 100 uM at pH 5.5 after 2 mins by two-electrode patch clamp assay relative to control
How it was run: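 Xenopus laevis oocytes microinjected with RNA for AM2-WT or AM2-S31N; channel activated at pH 5.5; two-electrode voltage clamp current recorded after 2 min exposure to 100 μM compound; expressed as percent current inhibition; three repeats on different oocytes, mean reported.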

[3] = system: Influenza A virus (A/California/07/2009(H1N1)); experiment: (§1) Antiviral activity against amantadine-resistant Influenza A virus A/California/07/2009 (H1N1) expressing M2 proton channel S31N mutant infected in MDCK cells harboring ST6Gal1 gene assessed as reduction in plaque formation measured after 2 days post infection by crystal violet staining based; format: functional, cell-based
[4] = as §1; format: functional, cell-based
[5] = Antiviral activity against amantadine/oseltamivir-resistant Influenza A virus A/Washington/29/2009 (H1N1) expressing AM2-S31N/neuraminidase-H275Y mutant infected in MDCK cells harboring ST6Gal1 gene assessed as reduction in plaque formation measured after 2 days post infection by crystal violet staining based; format: functional, cell-based
Influenza A virus = experiment: Antiviral activity against multidrug-resistant Influenza A virus A/Switzerland/9715293/2013 (H3N2) expressing M2 proton channel S31N mutant infected in MDCK cells harboring ST6Gal1 gene assessed as reduction in plaque formation measured after 2 days post infection by crystal violet staining based; format: functional, cell-based
[6] = system: Influenza A virus (A/California/07/2009(H1N1)); experiment: as §1, with “formation up to 30 uM” for “formation”; format: functional, cell-based

SMILES	Activity [1] [%]	inhibition [2] [%]	Activity [3]	EC50 [4] [nM]	EC50 [5] [nM]	EC50 (Influenza A virus) [nM]	Activity [6]
COc1ccc(-c2cc(CNC34CC5CC(CC(C5)C3)C4)no2)cn1	21.7	58					
Clc1cc(-c2cc(CNC34CC5CC(CC(C5)C3)C4)no2)c(Cl)s1	10.1	87.7					
c1ccc(-c2cc(CNC34CC5CC(CC(C5)C3)C4)no2)cc1	13.5		Dose-dependent effect	300			
FC(F)(F)Oc1cccc(-c2cc(CNC34CC5CC(CC(C5)C3)C4)no2)c1	72.7	56.7					
CS(=O)(=O)c1ccccc1-c1cc(CNC23CC4CC(CC(C4)C2)C3)no1	110	9.8					
c1ccc(-c2ccc(-c3cc(CNC45CC6CC(CC(C6)C4)C5)no3)cc2)cc1	36	45.6					
N#Cc1ccc(-c2cc(CNC34CC5CC(CC(C5)C3)C4)no2)cc1	28	72.2					
NC(=O)c1ccc(-c2cc(CNC34CC5CC(CC(C5)C3)C4)no2)cc1	57.1	47.4					
c1cncc(-c2cc(CNC34CC5CC(CC(C5)C3)C4)no2)c1	105.5	53					
OC12CC3CC(C1)CC(NCc1cc(-c4ccccc4Cl)on1)(C3)C2	8.3	87.1	Dose-dependent effect	900			
CSc1cccc(-c2cc(CNC34CC5CC(CC(C5)C3)C4)no2)c1	56.3	69.6					
COc1sccc1-c1cc(CNC23CC4CC(CC(C4)C2)C3)no1	7.2	94.2					
CSc1ccccc1-c1cc(CNC23CC4CC(CC(O)(C4)C2)C3)no1	9.2	90.6	Dose-dependent effect	1200			
c1ccc2c(-c3cc(CNC45CC6CC(CC(C6)C4)C5)no3)cccc2c1	36.1	56.8					
Clc1ccc(-c2cc(CNC34CC5CC(CC(C5)C3)C4)no2)s1	0	78.8	Dose-dependent effect		200	200	
CN(C)c1ccc(-c2cc(CNC34CC5CC(CC(C5)C3)C4)no2)cc1	35.7	83.2					
COC(=O)c1ccc(-c2cc(CNC34CC5CC(CC(C5)C3)C4)no2)cc1	24.1	73.6					
Oc1ccccc1-c1cc(CNC23CC4CC(CC(C4)C2)C3)no1	3.4	71.5	Dose-dependent effect	500			
Clc1cc(-c2cc(CNC34CC5CC(CC(C5)C3)C4)no2)cs1	10.9	87.9					
OC12CC3CC(C1)CC(NCc1cc(-c4cc(Cl)sc4Cl)on1)(C3)C2	13.7	89.9					inactive
COc1ccccc1-c1cc(CNC23CC4CC(CC(C4)C2)C3)no1	62.1	51.8					
